Reference: PMC3787807 (Journal of Natural Products, 2013)

What was measured:
[1] = target: TgACTI (T. gondii actin) (Toxoplasma gondii, UniProt P53476); test: Ninety-degree light scattering of TgACTI polymerization; format: biochemical; conditions: 5 μM TgACTI in F-buffer, compounds at 0.25, 1 or 2 μM, 9000 s
How it was run: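 Baculovirus-expressed N-His TgACTI was Ni-NTA purified, dialysed into G buffer (pH 8.0, 0.2 mM ATP) and spun at 100000g to remove aggregates. It was held at 5 μM in G buffer at 21 °C, with ex/em 310 nm. After a steady baseline, 10× F buffer (500 mM KCl, 20 mM MgCl2, 10 mM ATP) went in at 1/10 volume with compound or DMSO control. Scatter counted for 9000 s.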

[2] = test system: T. gondii; test: Inhibition of T. gondii proliferation; format: cell-based, Toxoplasma gondii; conditions: T. gondii growth on HFF monolayers
How it was run: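 β-gal-expressing parasites preincubated 30 min with compound dilutions in DMEM/10% FBS/gentamicin with 0.2% DMSO, then seeded at 500/well onto confluent HFF. Compound kept continuously or washed out after 2 or 48 h. After 72 h at 37 °C, 5% CO2, cells lysed and given chlorophenol red-β-D-galactopyranoside substrate. A570 normalised to untreated. EC50 from variable-slope log(inhibitor)–response fits, three experiments (n = 4 replicates).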

[3] = test system: human cells; conditions: read-out: EC50, growth inhibition of human cells; cited from earlier work

TgACTI (T. gondii actin), sequence (P53476 whole entry): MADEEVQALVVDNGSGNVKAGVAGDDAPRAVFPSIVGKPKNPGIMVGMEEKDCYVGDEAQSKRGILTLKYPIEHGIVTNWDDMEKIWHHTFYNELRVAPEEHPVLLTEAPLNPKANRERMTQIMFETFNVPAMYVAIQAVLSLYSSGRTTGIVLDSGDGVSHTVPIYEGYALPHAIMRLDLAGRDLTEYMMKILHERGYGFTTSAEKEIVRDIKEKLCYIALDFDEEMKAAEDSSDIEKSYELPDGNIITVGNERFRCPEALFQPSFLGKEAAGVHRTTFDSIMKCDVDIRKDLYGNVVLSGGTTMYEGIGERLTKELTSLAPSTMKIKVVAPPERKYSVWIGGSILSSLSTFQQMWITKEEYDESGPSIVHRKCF

SMILES	TgACTI polymerization (light scattering) [1]	activity against the parasite (in words) [2]	EC50 [3] [µM]
CO[C@@H]1C(=O)O[C@H](C)[C@H](C)/C=C(\C)C[C@H](C)C(=O)N[C@@H](C)C(=O)N(C)[C@H](Cc2c[nH]c3ccccc23)C(=O)N[C@H]1c1ccccc1 [2a, synthetic chondramide A]	promote actin polymerization		
CO[C@@H]1C(=O)O[C@H](C)[C@H](C)/C=C(\C)C[C@H](C)C(=O)N[C@@H](C)C(=O)N(C)[C@H](Cc2c[nH]c3ccccc23)C(=O)N[C@H]1c1ccc(C(N)=O)cc1 [2k]		eliminated activity against the parasite	~1.4
C/C1=C\[C@H](C)C[C@H](C)OC(=O)C[C@H](c2ccc(O)cc2)NC(=O)[C@@H](Cc2c(Br)[nH]c3ccccc23)N(C)C(=O)[C@H](C)NC(=O)[C@@H](C)C1 [compound 1, Jasplakinolide, reference compound]	promote actin polymerization		
CO[C@@H]1C(=O)O[C@H](C)[C@H](C)/C=C(\C)C[C@H](C)C(=O)N[C@@H](C)C(=O)N(C)[C@H](Cc2c[nH]c3ccccc23)C(=O)N[C@H]1c1ccc(O)cc1 [compound 2, chondramide A]	promote actin polymerization		
